Results collected from several papers.
Target: Dual specificity protein kinase CLK3 (CLK3, Homo sapiens, UniProt P49761)

| Compound | observed | mode | technique | tested at | quantity | result |
| --- | --- | --- | --- | --- | --- | --- |
| N#CC1c2c([nH]c3c(Cl)c(Cl)ccc23)C(=O)NC12CCCCC2 (racemic) | thermal stability |  | DSF | 10 µM | ΔTm | 2.1 °C |
| O=C(Nc1cnn(-c2csc(C(=O)NC3COC3)c2)c1)Nc1ccccc1Cl | enzyme activity | inhibitor |  | 5 µM | remaining activity | 120% |
| C[S+]([O-])c1ccc(-c2nc(-c3ccncc3)c(-c3ccc(F)cc3)[nH]2)cc1 (stereo not drawn) | cell-free assay |  |  | 0.5 µM | remaining signal | 99.1% |
| CC/C(=N\NC(=O)NCc1cccc(O)c1)c1ccc(O)c(C)c1O | enzyme activity | inhibitor |  | 0.1 µM | inhibition | -1.4% |
| COc1cc2c(N3CCN(C(=O)Nc4ccc(OC(C)C)cc4)CC3)ncnc2cc1OCCCN1CCCCC1 | cell-free assay |  |  | 0.5 µM | remaining signal | 93.4% |
| CC(C)(O)[C@H]1CC[C@H](Nc2ccc3ncc(-c4cccc(C(F)(F)F)c4)n3n2)CC1 | enzyme activity | inhibitor |  | 1 µM | remaining activity | 59.3% |
| Oc1cccc(-c2nc(N3CCOCC3)c3oc4ncccc4c3n2)c1 | cell-free assay |  |  | 0.5 µM | remaining signal | 93.1% |
| C[C@H](NC(=O)c1cnc2n1[C@](C)(Cc1ccc(C#N)cc1)C(=O)N2c1cc(Cl)c(F)c(Cl)c1)C(=O)NC1(c2ccccn2)CC1 | cell-free assay |  | competition with immobilised ligand | 1 µM | remaining binding | 96% |
| CCCOc1ccc(OC)c(F)c1C(=O)c1ccc(C(=O)N[C@@H]2CNC[C@H]2NC(=O)c2ccc3[nH]ncc3c2)cc1 | enzyme activity | inhibitor |  | 10 µM | remaining activity | 105% |
| Cn1c2c(c3ccc(Cl)c(Cl)c31)C(C#N)C1(CCNCC1)NC2=O (racemic) | thermal stability |  | DSF | 10 µM | ΔTm | 2.2 °C |
| COc1cc(Cl)c(C(=O)N[C@@H](CN[C@H]2CC[C@@H](N)CC2)Cc2ccc(C#N)cc2)cc1-c1ccc(CN[C@H](C)c2ccc(C)cc2)o1 | enzyme activity | inhibitor |  | 1 µM | remaining activity | 99% |
| C[C@@H]1CN(c2cc(-c3nn(C)c4ccc(OC5(C)CC5)cc34)ncn2)C[C@H](C)O1 | cell-free assay |  | competition with immobilised ligand | 1 µM | remaining binding | 98% |
| CCN1/C(=C/C(C)=O)Sc2ccc(OC)cc21 | cell-free assay |  |  | 0.5 µM | remaining signal | 95% |
| C[C@@]1(Cc2ccc(C#N)cc2)C(=O)N(c2cc(Cl)cc(Cl)c2)c2ncc(C(=O)NC3(c4nc(C5CCC5)no4)CC3)n21 | cell-free assay |  | competition with immobilised ligand | 1 µM | remaining binding | 100% |
| CC(C)(C)c1nc2c(s1)c1nc(N)ncc1c1ccc(NS(=O)(=O)c3c(F)cccc3F)c(F)c12 | enzyme activity | inhibitor | radiometric | 1 µM | remaining activity | 82% |
| Cc1cnc(NC2CCOCC2)nc1-n1cnc(C(=O)NC(CN)c2cc(F)cc(Cl)c2)c1 (stereo not drawn) | enzyme activity | inhibitor | radiometric | 1 µM | remaining activity | 99% |
| COc1cc2ncnc(Nc3ccc(Oc4ccccc4)c(C)c3C)c2cc1OC | enzyme activity | inhibitor |  | 1 µM | inhibition | -3% |
| Cn1c2c(Cl)c(Cl)ccc2c2cc(N)[nH]c(=O)c21 | thermal stability |  | DSF | 10 µM | ΔTm | 0.6 °C |
| CN(C)c1ncnc(-c2ccc3nc(Nc4cc(CN5CCN(C(=O)CC(F)(F)F)CC5)ccn4)[nH]c3c2)c1Cl | cell-free assay |  | competition with immobilised ligand | 1 µM | remaining binding | 100% |
| CCN(CC)CCNC(=O)c1c(C)[nH]c(/C=C2\C(=O)Nc3ccc(F)cc32)c1C | enzyme activity | inhibitor |  | 0.3 µM | inhibition | -1% |
| Cn1c2c(c3ccc(Cl)c(Cl)c31)C(C#N)C(C)(C)NC2=O (stereo not drawn) | thermal stability |  | DSF | 10 µM | ΔTm | 1.9 °C |
| O=C(NC[C@@H]1[C@H]2CN(C(=O)OCc3cc(C(F)(F)F)cc(C(F)(F)F)c3)C[C@@H]12)c1ccc2[nH]nnc2c1 | cell-free assay |  | competition with immobilised ligand | 1 µM | remaining binding | 78% |
| O=C(Nc1cnn(-c2csc(C(=O)NC3COC3)c2)c1)Nc1c(F)cccc1Cl | enzyme activity | inhibitor |  | 5 µM | remaining activity | 93.5% |
| Nc1ncnc2occ(-c3ccc(NC(=O)Nc4cc(C(F)(F)F)ccc4F)cc3)c12 | cell-free assay | inhibitor |  | 20 µM | remaining signal | 54% |
| Cc1nccc(COC(=O)N2C[C@@H]3[C@@H](CNC(=O)c4ccc5[nH]nnc5c4)[C@@H]3C2)n1 | cell-free assay |  | competition with immobilised ligand | 1 µM | remaining binding | 90% |
| Cc1ccc(Nc2nccc(N(C)c3ccc4c(C)n(C)nc4c3)n2)cc1S(N)(=O)=O | enzyme activity | inhibitor |  | 10 µM | inhibition | 32% |
| CCC(=N\O)/C(C)=C/c1ccc(F)cc1 | cell-free assay |  | competition with immobilised ligand | 1 µM | remaining binding | 73% |
| CNC(=O)c1cc(Oc2ccc(NC(=O)Nc3ccc(Cl)c(C(F)(F)F)c3)cc2)ccn1 | enzyme activity | inhibitor |  | 10 µM | inhibition | 13% |
| Nc1cnc(N2CCc3cc(S(=O)(=O)Nc4c(F)cc(Cl)cc4F)cc(N4CCCC4=O)c32)nc1 | cell-free assay |  | competition with immobilised ligand | 1 µM | remaining binding | 74% |
| COc1cc(Nc2c(C#N)cnc3cc(OCCCN4CCN(C)CC4)c(OC)cc23)c(Cl)cc1Cl | cell-free assay |  |  | 0.5 µM | remaining signal | 94.9% |
